The text below walks through data of PMC10966424 (Experimental and Therapeutic Medicine, 2024).

Data set [1] in a line: MTT cell viability, RAW 264.7 macrophages. It is filed as cell-based, murine. The settings on record: mouse. In short, it runs like this:
(§1)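 Cells are seeded at 1x10^5 cells/well, cultured for 24 h, then exposed to test compound at various concentrations for a further 24 h. MTT is added, formazan is dissolved in DMSO and absorbance is read at 570 nm. The tabulated viability is at 200 µM. Done at least in triplicate.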

Data set [2] has as its system PGE2 production in LPS-stimulated RAW 264.7 cells. As to the kind of experiment: LPS-stimulated PGE2 production. Type of data set: cell-based, murine. The note with it: Mus musculus, RAW264.7, 24 h, read-out: IC50 of PGE2, LPS (0.1 µg/ml)-stimulated RAW 264.7 cells, 24 h. In short, it runs like this:
(§2)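 Macrophages are grown in DMEM with 10% FBS at 37 °C and 5% CO2, seeded at 1x10^5 cells/well and cultured for 24 h. They are pretreated with test compound for 1 h, then given LPS for 24 h (RAW 264.7: 0.1 µg/ml; DH82: 2 µg/ml). Medium NO is measured by Griess reagent against a standard curve; supernatant PGE2 is measured by ELISA. Done at least in triplicate.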

For data set [3], the system named is Mycobacterium tuberculosis. The settings on record: at low concentrations; cited from earlier work.
Data set [4] concerns NO production in LPS-stimulated RAW 264.7 cells. As to the kind of experiment: LPS-stimulated NO production. The note with it: Mus musculus, RAW264.7, 24 h, read-out: IC50 of NO, LPS (0.1 µg/ml)-stimulated RAW 264.7 cells, 24 h. Type of data set: cell-based, murine. In outline: as §2
A short description of data set [5]: MTT cell viability, DH82 macrophages. It is filed as cell-based, canine. The note with it: dog. In outline: as §1
Data set [6] can be described thus: ABTS+ radical scavenging. The settings on record: compared with parent nialamide. In outline:
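ABTS radical cation formed by mixing 7 mM ABTS in ethanol with 2.4 mM potassium persulfate and holding it in the dark at 25 °C for 24 h. The solution is added to test compound at several concentrations, mixed for 30 sec, then incubated for 30 min at 25 °C. Scavenging % = [1-(A2/A1)]x100, where A1 is the blank without sample. (+)-Catechin is the positive control; n=3.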

In data set [7] the test system is IL-10. As to the kind of experiment: LPS-stimulated IL-10 production. It is filed as cell-based, murine. The settings on record: LPS-stimulated RAW 264.7; compared with nialamide. In short, it runs like this:
(§3)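 Seeding is 1x10^5 cells/well in DMEM with 10% FBS, followed by 24 h culture. Cells receive test compound for 1 h before LPS stimulation for 24 h (RAW 264.7: 0.1 µg/ml LPS; DH82: 2 µg/ml LPS). TNF-α, IL-6 and IL-10 in the culture medium are quantified by ELISA kits; n=3.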

A short description of data set [8]: DPPH radical scavenging. The note with it: compared with parent nialamide; 50 to 200 µM. In outline:
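DPPH (200 µM in EtOH) is mixed 1:2 by volume with test compound solutions (50 to 200 µM in 70% EtOH). The mixture is incubated at 30 °C in the dark for 15 min, and the drop in absorbance at 517 nm is read. Scavenging % = [1-(A2/A1)]x100, where A1 is the blank without sample. (+)-Catechin is the positive control; n=3.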
On the technique in general: Loss of DPPH colour is used to gauge radical scavenging.

The subject of data set [9] is COX-2. As to the kind of experiment: Western blot COX-2 protein expression, DH82. Type of data set: cell-based, canine. The settings on record: LPS-stimulated DH82; compared with nialamide. In outline: (§4)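 Cells (2x10^5/well) are cultured for 24 h and pretreated with test compound for 1 h. LPS follows for 24 h (RAW 264.7: 0.1 µg/ml; DH82: 2 µg/ml). RIPA lysates (40 µg protein, BCA-quantified) are run on 10% SDS-PAGE and transferred to PVDF. Membranes are blocked in 5% milk, probed overnight at 4 °C with anti-iNOS and anti-COX-2 (1:1,000; canine-specific antibodies for DH82), then HRP secondary (1:3,000) for 2 h. Detection is ECL; densitometry uses GAPDH as the internal control; n=3.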

Data set [10] has as its system NF-κB. As to the kind of experiment: Western blot NF-κB phosphorylation, RAW 264.7. It is filed as cell-based, murine. The settings on record: RAW 264.7 cells. In outline:
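RAW 264.7 cells (2x10^5/well) are pretreated with test compound for 1 h, then stimulated with 0.1 µg/ml LPS for 24 h. RIPA lysates (40 µg) are separated on 10% SDS-PAGE and blotted to PVDF. Blots are probed overnight at 4 °C with anti-p-p65, p65, p-IκB and IκB (1:1,000), followed by HRP secondary and ECL detection. GAPDH is the loading control; three independent experiments.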

Data set [11] has as its system iNOS. As to the kind of experiment: Western blot iNOS protein expression, RAW 264.7. It is filed as cell-based, murine. The settings on record: LPS-stimulated RAW 264.7; compared with nialamide. In short, it runs like this:
as §4
In general terms: Immunoblotting shows a protein as a band on a membrane.

The subject of data set [12] is COX-2. As to the kind of experiment: Western blot COX-2 protein expression, RAW 264.7. It is filed as cell-based, murine. The settings on record: LPS-stimulated RAW 264.7; compared with nialamide. In outline:
as §4

Data set [13] deals with iNOS. As to the kind of experiment: Western blot iNOS protein expression, DH82. Type of data set: cell-based, canine. The note with it: LPS-stimulated DH82; compared with nialamide. In outline: as §4
For data set [14], the system named is IL-6. As to the kind of experiment: LPS-stimulated IL-6 production. It is filed as cell-based, murine. The note with it: LPS-stimulated RAW 264.7; compared with nialamide. In short, it runs like this: as §3
In data set [15] the test system is ROS production in LPS-activated RAW 264.7 macrophages. As to the kind of experiment: Intracellular ROS. It is filed as cell-based, murine. The note with it: LPS 0.1 µg/ml, 50 to 200 µM, DCFH-DA.
For data set [16], the system named is TNF-α. As to the kind of experiment: LPS-stimulated TNF-α production. Type of data set: cell-based, murine. The note with it: LPS-stimulated RAW 264.7; compared with nialamide. In short, it runs like this:
as §3

One may read the viability as a read-out of living cells in per cent, often relative to untreated cells. On to `O=C(CCNNC(=O)c1ccncc1)NCc1ccccc1` [Compound 1, nialamide, reference compound], for which the viability at 24 h, 200 µM came to 102 ± 2.3% in [1] and 99.9 ± 1.2% in [5]. In addition, the IC50 in [2] and in [4] was above 200 µM throughout. Besides, in data set [3], the “inhibition of Mycobacterium tuberculosis” value is “effectively inhibits”.
Consider `COCCC(=O)NCc1ccccc1` [Compound 4, 3-methoxy-N-benzylpropanamide], for which the viability at 24 h, 200 µM in [1] is 102 ± 2.2%; in data set [5], 97.6 ± 1.1%. The IC50 in data set [2] came to 161 ± 2 µM; in [4], 178 ± 2 µM.
For `O=C(CCO)NCc1ccccc1` [Compound 5, 3-hydroxy-N-benzylpropanamide], the “ABTS+ scavenging activity” value in data set [6] was “enhancement”. The IL-10 production result in [7] was “potent dose-dependent suppression”. Besides, in data set [8], the “DPPH radical scavenging activity” value is listed as “enhancement”. Moreover, the results for the viability at 24 h, 200 µM in data set [1] and in data set [5] were 99.9 ± 2.2% and 97.2 ± 1%, respectively. Further, the COX-2 protein expression entry in data set [9] and in [12] was “significant dose-dependent suppression” each time. In addition, the “LPS-stimulated phosphorylation of NF-κB” value in [10] is listed as “dose-dependent inhibition”. The iNOS protein expression result in data set [11] and in data set [13] was “significant dose-dependent suppression” throughout. For the same compound, the results for the IC50 in data set [2] and in data set [4] were 55.4 ± 0.7 µM and 63.5 ± 0.8 µM, respectively. For the same compound, in [14], the IL-6 production result is on record as “potent dose-dependent suppression”. Further, the ROS production result in data set [15] was “effectively suppress ROS production in a dose-dependent manner”. For the same compound, in data set [16], the TNF-α production entry was “potent dose-dependent suppression”.
On to `NC(=O)c1ccncc1` [Compound 7, isonicotinamide], for which the viability at 24 h, 200 µM in [1] came to 101 ± 1.9%; in [5], 98.4 ± 1.2%. Moreover, the IC50 in [2] and in data set [4] was above 200 µM each time.
As to `NCCC(=O)NCc1ccccc1` [Compound 3, 3-amino-N-benzylpropanamide], the figures for the viability at 24 h, 200 µM in [1] and in data set [5] were 102 ± 2% and 99.7 ± 1.2%, respectively. Also, the IC50 in [2] was 155 ± 1.9 µM; in data set [4] it was 170 ± 1.9 µM.
